From article PMC8842743 (Journal of Alzheimer's Disease Reports, 2022)

Tests used:
[1] = Dog plasma protein binding; type: in vitro ADME; settings: equilibrium dialysis of dog plasma
Method in brief: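 Fraction unbound was determined in vitro by equilibrium dialysis of mouse brain homogenate or dog plasma. Unbound concentrations were derived by multiplying the total measured concentrations by this fraction unbound.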

[2] = system: CSF Aβ1–40 and Aβ1–42 in healthy subjects; assay: Clinical single-dose CSF Aβ pharmacodynamics; type: in vivo, human
Method in brief: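 Healthy subjects received single doses of 1.6, 10 or 26 mg or placebo. Serial CSF was drawn through an indwelling subarachnoid lumbar catheter from 4 h pre-dose to 36 h post-dose. For each subject, the time of the lowest observed Aβ1–40 and Aβ1–42 concentration, the change from baseline at nadir and the 24 h time-averaged change from baseline were reported.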

[3] = Clinical single-dose plasma pharmacokinetics; type: in vivo, human; settings: for Cmax / AUC (0∞) / t1/2 / CLR: geometric mean (CV%); for tmax: median (range)
Method in brief: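 Healthy subjects received single oral doses of placebo or 0.1 mg (n = 3 per group), or 0.4, 1.6, 5, 15 or 45 mg (n = 8 per group). Plasma was sampled immediately pre-dose and up to 120 h post-dose. Reported parameters were Cmax, tmax, terminal t1/2, AUC0–∞, clearance and apparent volume of distribution.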

[4] = Plasma and CSF pharmacokinetics in beagle dogs; type: in vivo, dog
[5] = system: CSF Aβ1–40, Aβ1–42, sAβPPα, sAβPPβ in healthy subjects; assay: Clinical multiple-dose CSF pharmacodynamics; type: in vivo, human
[6] = system: Aβ1-x in plasma and CSF of beagle dogs; assay: Pharmacodynamics in cannulated beagle dogs; type: in vivo, dog; settings: 1.5 mg/kg oral
Method in brief: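 Six male cannulated beagle dogs received a single 1.5 mg/kg oral dose in 1% hydroxyethylcellulose. Plasma was sampled pre-dose and at 0.5–48 h. CSF was sampled 0.5 h pre-dose (baseline) and at 3, 6, 9, 24 and 48 h. Aβ1–x was measured by sandwich ELISA (m266.2 capture, biotinylated 3D6 reporter), averaged across dogs and expressed relative to baseline. Statistics: ANOVA with Tukey post hoc.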

[7] = biological target: T1, Renin recombinant human enzyme (Homo sapiens, UniProt P00797); assay: Renin FRET assay; type: biochemical; settings: read-out: Renin FRET Assay Absolute IC50; n = 1/2; value (SD)
T1 sequence (P00797 67-406): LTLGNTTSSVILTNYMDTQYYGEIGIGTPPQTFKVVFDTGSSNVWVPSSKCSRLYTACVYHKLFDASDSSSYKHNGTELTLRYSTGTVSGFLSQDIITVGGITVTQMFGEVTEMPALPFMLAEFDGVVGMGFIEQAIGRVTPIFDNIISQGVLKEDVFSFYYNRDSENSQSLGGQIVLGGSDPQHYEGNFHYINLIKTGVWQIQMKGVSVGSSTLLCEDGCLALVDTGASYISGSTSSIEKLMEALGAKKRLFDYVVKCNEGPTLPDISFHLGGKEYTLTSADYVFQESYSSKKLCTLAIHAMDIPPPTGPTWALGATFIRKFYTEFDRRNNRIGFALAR

[8] = system: PDAPP primary cortical neurons; assay: PDAPP neuronal cytotoxicity; type: cell-based, mouse
Method in brief: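 Primary cortical neurons from gestational-day-16 PDAPP (APP V717F) embryos were grown at 15×10^4 cells/well in DMEM/F12 (1:1) with B27. Cells were exposed to test compound for 24 h at 37°C. Viability was read by MTT assay as absorbance at 595 nm.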

patients with mild AD = settings: Phase II study; cited from earlier work
[9] = Clinical multiple-dose pharmacokinetics; type: in vivo, human; settings: for AUCτ,ss / CLR / t1/2 / tmax: day 14; for AUCτ,ss / CLR / t1/2 / Cmax: geometric mean (CV%); for tmax: median (range); for Cmax: day 14 steady state
Method in brief: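 Healthy subjects took daily oral doses for 14 days. Plasma was sampled up to 24 h after the first dose, before the day-14 dose and up to 120 h after it, plus pre-dose troughs every 2 days to assess steady state. Clearance, apparent volume, tmax and t1/2 were reported. Accumulation ratio = AUCτ,ss divided by first-dose AUCτ, per subject.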

[10] = system: Aβ1-x, C99, sAβPPβ in PDAPP mice; assay: In vivo pharmacodynamics in PDAPP mice; parameters: species or system mouse; settings: 3.0 mg/kg oral
Method in brief: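 Young (2–3 months) female PDAPP mice (n = 6–8 per group) got a single oral gavage of vehicle (7% Pharmasolve, 10 mL/kg) or 0.3, 1.0 or 3.0 mg/kg. Hippocampal and cortical Aβ1–x, C99 and sAβPPβ were measured in brain extracts 3 h post-dose. In a time course (3.0 mg/kg, n = 6), hippocampal and CSF Aβ1–x were measured at 3, 6, 9 and 12 h. Statistics: ANOVA, then Tukey post hoc, p < 0.05.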

[11] = 1 mg daily for 14 days, 24 h after final dose
[12] = 26 mg daily for 14 days, samples below LLOQ assigned one-half the LLOQ

## COc1cnc(C(=O)Nc2ccc(F)c([C@]34CN(c5ncc(F)cn5)C[C@H]3CSC(N)=N4)c2)cn1 [LY3202626]
[1]
  dog plasma free fraction: 0.009
[2]; single dose 1.6 mg
  CSF Aβ1–42 mean reduction from baseline at nadir: –33.4%
  time of mean nadir of CSF Aβ1–42: approximately 10 h
[2]; single dose 26 mg
  CSF Aβ1–42 mean reduction from baseline at nadir: –71.6%
  time of mean nadir of CSF Aβ1–42: approximately 28 h
[3]; healthy subjects, across dose levels
  Renal clearance: approximately 1 L/h
[3]; healthy subjects, across dose levels except 15 mg
  Apparent oral clearance: approximately 26 L/h
[3]; healthy subjects, single oral doses, plasma
  terminal t1/2: approximately 20 h
[3]; single dose 0.1 mg, n = 3
  Cmax: 0.169 (50) ng/mL
[3]; single dose 0.1 mg
  tmax: 3.08 (3.00–6.00) h
[3]; single dose 0.4 mg, n = 8
  Cmax: 0.486 (81) ng/mL
[3]; single dose 0.4 mg
  tmax: 3.55 (3.00–8.00) h
[3]; single dose 1.6 mg, n = 8
  Cmax: 2.89 (70) ng/mL
[3]; single dose 1.6 mg
  AUC (0∞): 60.6 (49) ng·h/mL
  t1/2: 23.0 (21) h
  tmax: 3.00 (3.00–4.00) h
[3]; single dose 5 mg, n = 8
  Cmax: 7.91 (56) ng/mL
[3]; single dose 5 mg
  AUC (0∞): 197 (38) ng·h/mL
  CLR: 1.09 (64) L/h
  t1/2: 19.8 (42) h
  tmax: 4.03 (2.90–24.12) h
[3]; single dose 15 mg, n = 8
  Cmax: 21.3 (77) ng/mL
[3]; single dose 15 mg
  AUC (0∞): 393 (84) ng·h/mL
  CLR: 0.829 (37) L/h
  t1/2: 19.5 (25) h
  tmax: 3.01 (1.98–4.00) h
[3]; single dose 45 mg, n = 8
  Cmax: 92.5 (47) ng/mL
[3]; single dose 45 mg
  AUC (0∞): 1680 (34) ng·h/mL
  CLR: 1.03 (53) L/h
  t1/2: 21.5 (19) h
  tmax: 2.54 (2.00–4.07) h
[4]; 1.5 mg/kg oral
  mean CSF AUC (3–9 h): 25 nM·h
  mean free plasma AUC (3–9 h): 28 nM·h
[4]; 1.5 mg/kg oral, mean±SD
  plasma AUC(0-∞): 10.812 ± 5.195 µM·h
[4]; read-out: maximum plasma concentration (Cmax), 1.5 mg/kg oral, mean±SD
  Cmax: 2990 ± 750 nM
[5]; [11]
  decrease in CSF Aβ1–40 from baseline: approximately 50%
  decrease in CSF Aβ1–42 from baseline: approximately 50%
[5]; 12 mg QD
  lowering of CSF Aβ species, modeling of the clinical data: at least 90%
[5]; 26 mg daily for 14 days
  increase in CSF sAβPPα from baseline: 111%
  reduction in CSF sAβPPβ from baseline: 92.7%
[5]; [12]
  reduction in CSF Aβ1–40 from baseline: approximately 94%
  reduction in CSF Aβ1–42 from baseline: approximately 94%
[5]; multiple doses of 6 mg
  decrease in CSF sAβPPβ: more than 70%
[6]
  time CSF Aβ1-x remained significantly suppressed after dosing: 24 h
[6]; 9 h time point
  maximal reduction of CSF Aβ1-x: ~80%
[6]; 48 h time point
  reduction of plasma Aβ1-x: approximately 40%
[6]; by 2 h after dosing, vs baseline
  suppression of plasma Aβ1-x levels: up to 80%
[7]
  IC50: > 14 µM
[8]; read-out: EC50 for inducing cytotoxicity in PDAPP neurons, MTT
  EC50: > 100 µM
[8]; read-out: PDAPP 1° Neuron Cytotox Relative IC50, n = 1/7
  IC50: > 100 µM
Patients with mild AD
  hepatotoxicity: no evidence of hepatotoxicity
[9]; multiple dose 1 mg
  AUCτ,ss: 38.6 (25) ng·h/mL
  CLR: 1.61 (46) L/h
  t1/2: 33.1 (38) h
  tmax: 4.04 (3.98–4.23) h
[9]; multiple dose 1 mg, n = 8
  Cmax: 2.57 (25) ng/mL
[9]; multiple dose 6 mg
  AUCτ,ss: 151 (54) ng·h/mL
  CLR: 1.09 (86) L/h
  t1/2: 38.1 (29) h
  tmax: 3.87 (1.95–4.00) h
[9]; multiple dose 6 mg, n = 9
  Cmax: 11.2 (71) ng/mL
[9]; multiple dose 26 mg
  AUCτ,ss: 1020 (50) ng·h/mL
  CLR: 1.29 (39) L/h
  t1/2: 46.3 (25) h
  tmax: 4.03 (2.00–5.78) h
[9]; multiple dose 26 mg, n = 9
  Cmax: 72.8 (61) ng/mL
[10]; 3 h
  Cortex C99 decrease vs vehicle: 65%
  Cortex sAβPPβ decrease vs vehicle: 34%
[10]; 3 hrs
  CSF Aβ1-X reduction vs vehicle, time course: 75%
